# Assay results collected from several papers.
# Target: 5-hydroxytryptamine receptor 7 (HTR7, Homo sapiens, UniProt P34969)
# Technique: radioligand
Compound,assay,conditions,Ki [nM]
CCc1nc2cc(OCCCCN3CCC(c4cccc(Cl)c4Cl)CC3)ccc2s1,cell-free assay,,160
CN1CCN(CCCN2c3ccccc3Sc3ccc(C(F)(F)F)cc32)CC1,ligand displacement,cell membranes,497
O=C(CCCN1CCCN(c2ccc(Cl)cc2)CC1)c1ccc(F)cc1,ligand displacement,,78
O=C1c2ccccc2CCN1CCCCN1CCN(c2cccc(Cl)c2Cl)CC1,ligand displacement,,21
CC1(CCN2CCc3ccccc3C2)Cc2cc(Cl)ccc2C1=O (racemic),ligand displacement,,2.1
CNc1nc2cc(OCCCCN3CCC(c4cccc(Cl)c4Cl)CC3)ccc2s1,cell-free assay,,95
CCCCN1CCC(COC(=O)c2ccc(N)c(OCF)c2)CC1,cell-free assay,,> 10000
Cc1nc2sccn2c(=O)c1CCN1CCC(=C(c2ccc(F)cc2)c2ccc(F)cc2)CC1,ligand displacement,cell membranes,468
